Measurements from ChEMBL document CHEMBL1126976, “Hybrids of antibiotics inhibiting protein synthesis. Synthesis and biological activity” (1993).
In brackets after ≈: the same amount, converted by molar mass.

What was measured:
Saccharomyces cerevisiae [1] = test: The compound was tested for inhibition of Polyphenylalanine synthesis in Saccharomyces cerevisiae ribosome system at concentration of 1*10e-3 M; values are per cent of control
Saccharomyces cerevisiae [2] = test: The compound was tested for inhibition of Polyphenylalanine synthesis in Saccharomyces cerevisiae ribosome system at concentration of 1*10e-4 M; values are per cent of control
Rattus norvegicus [3] = species on record: Rattus norvegicus; test: The compound was tested for inhibition of Puromycin reaction with hybrid antibiotics in a rat liver ribosome system concentrations at 1*10e-3 M; values are per cent of control
Rattus norvegicus [4] = species on record: Rattus norvegicus; test: The compound was tested for inhibition of Puromycin reaction with hybrid antibiotics in a rat liver ribosome system concentrations of 2*10e-4 M; values are per cent of control
Saccharomyces cerevisiae [5] = test: The compound was tested for inhibition of Polyphenylalanine synthesis in Saccharomyces cerevisiae ribosome system at concentration of 1*10e-5 M; values are per cent of control
Klebsiella pneumoniae = test: The compound was tested for minimum inhibitory concentration required for inhibition of microbial growth in Klebsiella pneumoniae at the Upjohn culture; type: functional
In short: (§1)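 Agar dilution in brain heart infusion agar with serial 2-fold compound dilutions. Organisms grown overnight on BHIA at 35 °C aerobically and suspended in TSB to 0.5 McFarland. The suspension is diluted 1:20 and spotted as 1-μL drops (~10^4 CFU). Plates incubated 18 h at 35 °C. MIC is the lowest concentration preventing visible growth.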

[6] = The compound was tested for minimum inhibitory concentration required for inhibition of microbial growth in Salmonella schottmuelleri; type: functional
In short: as §1

Staphylococcus aureus [7] = test: The compound was tested for minimum inhibitory concentration required for inhibition of microbial growth in staphylococcus aureus at the Upjohn culture 6690; type: functional
In short: as §1

Staphylococcus aureus [8] = test: The compound was tested for minimum inhibitory concentration required for inhibition of microbial growth in staphylococcus aureus at the Upjohn culture 6685; type: functional
In short: as §1

Streptococcus pyogenes = test: The compound was tested for minimum inhibitory concentration required for inhibition of microbial growth in Streptococcus pyogenes at the Upjohn culture; type: functional
In short: as §1

Escherichia coli = test: The compound was tested for minimum inhibitory concentration required for inhibition of microbial growth in Escherichia coli at the Upjohn culture; type: functional
In short: as §1

Staphylococcus aureus [9] = test: The compound was tested for minimum inhibitory concentration required for inhibition of microbial growth in staphylococcus aureus at the Upjohn culture 76; type: functional
In short: as §1

Pseudomonas aeruginosa [10] = test: The compound was tested for minimum inhibitory concentration required for inhibition of microbial growth in Pseudomonas aeruginosa at the Upjohn culture 95; type: functional
In short: as §1

Enterococcus faecalis = test: The compound was tested for minimum inhibitory concentration required for inhibition of microbial growth in Enterococcus faecalis at the Upjohn culture; type: functional
In short: as §1

Pseudomonas aeruginosa [11] = test: The compound was tested for minimum inhibitory concentration required for inhibition of microbial growth in Pseudomonas aeruginosa at the Upjohn culture 6676; type: functional
In short: as §1

Streptococcus pneumoniae = test: The compound was tested for minimum inhibitory concentration required for inhibition of microbial growth in Streptococcus pneumoniae at the Upjohn culture; type: functional
In short: as §1

Rattus norvegicus [12] = species on record: Rattus norvegicus; test: The compound was tested for inhibition of Puromycin reaction with hybrid antibiotics in a rat liver ribosome system concentrations of 2*10e-4 M; values are per cent of control; remark: listed apart in the source
Rattus norvegicus [13] = species on record: Rattus norvegicus; test: The compound was tested for inhibition of Puromycin reaction with hybrid antibiotics in a rat liver ribosome system concentrations at 1*10e-3 M; values are per cent of control; remark: listed apart in the source

MIC (Klebsiella pneumoniae) [µg/mL] | MIC [6] [µg/mL] | MIC (Staphylococcus aureus [7]) [µg/mL] | MIC (Staphylococcus aureus [8]) [µg/mL] | MIC (Streptococcus pyogenes) [µg/mL] | MIC (Escherichia coli) [µg/mL] | MIC (Staphylococcus aureus [9]) [µg/mL] | MIC (Pseudomonas aeruginosa [10]) [µg/mL] | MIC (Enterococcus faecalis) [µg/mL] | MIC (Pseudomonas aeruginosa [11]) [µg/mL] | MIC (Streptococcus pneumoniae) [µg/mL] | Structure (SMILES) | level, % of control (Saccharomyces cerevisiae [1]) [%] | level, % of control (Saccharomyces cerevisiae [2]) [%] | level, % of control (Rattus norvegicus [3]) [%] | level, % of control (Rattus norvegicus [4]) [%] | level, % of control (Saccharomyces cerevisiae [5]) [%] | level, % of control (Rattus norvegicus [12]) [%] | level, % of control (Rattus norvegicus [13]) [%]
800 (≈ 2190 µM) | > 800 | > 800 | 800 (≈ 2190 µM) | 200 (≈ 547 µM) | > 800 | 800 (≈ 2190 µM) | > 800 | – | – | – | CCCC1CC(C(=O)NC(CO)C(O)c2ccc([N+](=O)[O-])cc2)N(C)C1 (centres undefined) | – | – | – | – | – | – | –
400 (≈ 984 µM) | > 800 | 0.78 (≈ 1.92 µM) | > 400 | 0.2 (≈ 0.492 µM) | > 400 | 0.78 (≈ 1.92 µM) | > 400 | 50 (≈ 123 µM) | > 400 | 0.78 (≈ 1.92 µM) | CCC[C@@H]1C[C@@H](C(=O)N[C@@H]([C@H]2O[C@H](SC)[C@H](O)[C@@H](O)[C@H]2O)[C@@H](C)O)N(C)C1 [LINCOMYCIN] | – | – | – | – | – | – | –
> 400 | > 400 | > 400 | > 400 | > 400 | > 400 | > 400 | > 400 | > 400 | > 400 | > 400 | CSC1OC(C(NC(=O)/C=C/c2c(C)nc(O)nc2O)C(C)O)C(O)C(O)C1O (centres undefined) | 93.4 | 97.7 | – | – | 101 | 90 | 91
> 400 | > 400 | 50 (≈ 137 µM) | > 400 | 6.25 (≈ 17.2 µM) | > 400 | 50 (≈ 137 µM) | > 400 | > 400 | > 400 | 25 (≈ 68.6 µM) | CSC1OC(C(NC(=O)C(Cl)Cl)C(C)O)C(O)C(O)C1O (centres undefined) | 96.8 | 90.9 | – | – | 97.3 | – | –

Second part, the compound before the results:

Structure (SMILES) | MIC (Klebsiella pneumoniae) [µg/mL] | MIC [6] [µg/mL] | MIC (Staphylococcus aureus [7]) [µg/mL] | MIC (Staphylococcus aureus [8]) [µg/mL] | MIC (Streptococcus pyogenes) [µg/mL] | MIC (Escherichia coli) [µg/mL] | MIC (Staphylococcus aureus [9]) [µg/mL] | MIC (Pseudomonas aeruginosa [10]) [µg/mL] | MIC (Enterococcus faecalis) [µg/mL] | MIC (Pseudomonas aeruginosa [11]) [µg/mL] | MIC (Streptococcus pneumoniae) [µg/mL] | level, % of control (Saccharomyces cerevisiae [1]) [%] | level, % of control (Saccharomyces cerevisiae [2]) [%] | level, % of control (Rattus norvegicus [3]) [%] | level, % of control (Rattus norvegicus [4]) [%] | level, % of control (Saccharomyces cerevisiae [5]) [%] | level, % of control (Rattus norvegicus [12]) [%] | level, % of control (Rattus norvegicus [13]) [%]
Cc1nc(O)nc(O)c1/C=C/C(=O)N[C@H]1[C@@H](O)[C@H](n2cnc3c(N(C)C)ncnc32)O[C@@H]1CO | – | – | – | – | – | – | – | – | – | – | – | 95.7 | 95.8 | 76 | 69 | 106 | – | –
O=C(N[C@H](CO)[C@H](O)c1ccc([N+](=O)[O-])cc1)C(Cl)Cl [CHLORAMPHENICOL] | 3.12 (≈ 9.66 µM) | 6.25 (≈ 19.3 µM) | 50 (≈ 155 µM) | 6.25 (≈ 19.3 µM) | 3.12 (≈ 9.66 µM) | 3.12 (≈ 9.66 µM) | 6.25 (≈ 19.3 µM) | 100 (≈ 309 µM) | 6.25 (≈ 19.3 µM) | 200 (≈ 619 µM) | 3.12 (≈ 9.66 µM) | – | – | – | – | – | – | –
CSC[S@@+]([O-])CC(CO)NC(=O)/C=C/c1c(C)[nH]c(=O)[nH]c1=O (some centres undefined) | – | – | – | – | – | – | – | – | – | – | – | 15.5 | 30.3 | – | – | 44.1 | – | –
Cc1nc(O)nc(O)c1/C=C/C(=O)NC(CO)C(O)c1ccc([N+](=O)[O-])cc1 (centres undefined) | > 400 | > 400 | > 400 | > 400 | 50 (≈ 128 µM) | > 400 | > 400 | > 400 | > 400 | > 400 | > 400 | – | – | – | – | – | – | –
